Data on eight compounds can be found in ChEMBL document CHEMBL1139371, “Total synthesis and biological evaluation of tubulysin U, tubulysin V, and their analogues” (J Med Chem, 2009).

The test system of assay [1] is 1A9. The assay can be described thus: Antiproliferative activity against human 1A9 cells after 4 days by SRB assay. The format is functional, cell-based. Particulars: 1A9, 96 h. A digest of the protocol:
(§1)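 Compounds were tested as HCl salts and dosed from DMSO. Cells were 1A9 ovarian and MCF-7 breast cancer lines. IC50 is the mean of two independent determinations.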
For orientation: In SRB staining, fixed cells bind dye roughly in proportion to their protein.

In assay [2] the test system is MCF7. The assay can be described thus: Antiproliferative activity against human MCF7 cells after 4 days by SRB assay. It is filed as functional, cell-based. Particulars: MCF7, 96 h. An outline of the steps: as §1
Assay [3] in a line: Inhibition of tubulin polymerization.
The nature of assay [4]: Anticancer activity against human KBV1 cells expressing P-gp. The format is functional, cell-based. To be noted: KB-V1.

Turning to `CC[C@H](C)[C@H](NC(=O)[C@@H](C)N(C)C)C(=O)N[C@H](CC(=O)c1nc(C(=O)N[C@@H](Cc2ccccc2)CC(C)(C)C(=O)O)cs1)C(C)C`, the IC50 – broadly, the midpoint of a concentration-inhibition curve – amounted to 14.2 µM in assay [1], 12.2 µM in assay [2] and 8.5 µM in assay [3].
Take `CC[C@H](C)[C@H](NC(=O)[C@@H](C)N(C)C)C(=O)N[C@H](CC(=O)c1nc(C(=O)N[C@@H](Cc2ccccc2)C[C@H](C)C(=O)O)cs1)C(C)C`: the IC50 in assay [1] was > 50 µM; in assay [3] it was 3.6 µM.
Regarding `CC[C@H](C)[C@H](NC(=O)[C@H]1CCCCN1C)C(=O)N[C@H](C[C@H](O)c1nc(C(=O)N[C@@H](Cc2ccccc2)C[C@H](C)C(=O)O)cs1)C(C)C`, the IC50 came to 5.1 µM in assay [1], 8.1 µM in assay [2] and 1.3 µM in assay [3].
The matching figures for `CC[C@H](C)[C@H](NC(=O)[C@@H](C)N(C)C)C(=O)NC(CC(=O)c1nc(C(=O)N[C@H](CCC(=O)O)Cc2ccccc2)cs1)C(C)C` (single isomer, unassigned): 0.3 µM, 0.17 µM and 12.5 µM.
For `CN[C@H](C(=O)N[C@H](C(=O)N(C)[C@H](/C=C(\C)C(=O)O)C(C)C)C(C)(C)C)C(C)(C)c1ccccc1` [TALTOBULIN], in that order: 0.0002 µM, 0.00015 µM and 0.7 µM.
Consider `CC[C@H](C)[C@H](NC(=O)[C@H]1CCCCN1C)C(=O)N(COC(=O)CC(C)C)[C@H](C[C@@H](OC(C)=O)c1nc(C(=O)N[C@@H](Cc2ccccc2)C[C@H](C)C(=O)O)cs1)C(C)C` [TUBULYSIN D], for which, in assay [4], the IC50 stood at 0.00031 µM.
With `CC[C@H](C)[C@H](NC(=O)[C@H]1CCCCN1C)C(=O)N[C@H](C[C@@H](OC(C)=O)c1nc(C(=O)N[C@@H](Cc2ccccc2)C[C@H](C)C(=O)O)cs1)C(C)C` [TUBULYSIN U], the results for the IC50 in assay [1], in assay [2] and in assay [3] were 0.00065 µM, 0.0004 µM and 1.9 µM, respectively.
For `CC[C@H](C)[C@H](NC(=O)[C@H]1CCCCN1C)C(=O)N[C@H](C[C@@H](O)c1nc(C(=O)N[C@@H](Cc2ccccc2)C[C@H](C)C(=O)O)cs1)C(C)C` [TUBULYSIN V], in that order: 0.12 µM, 0.24 µM and 1.1 µM.
